ChEMBL document CHEMBL1629633, “Prevalence of sulfonamide resistance genes in bacterial isolates from manured agricultural soils and pig slurry in the United Kingdom” (2009)

How the values were obtained:
Type in all cases: functional
[1] = tested on: Lysinibacillus sphaericus; assay: Antimicrobial activity against Bacillus sphaericus isolate C237 harboring sul1 to sul3 genes by agar dilution method
Summary of the method: (§1)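 Agar dilution on Iso-Sensitest agar for MICs and resistance breakpoints. Each isolate's inoculum (100 μl) was adjusted to OD600 0.4. Isolates came from soil cores of a field given pig slurry, or from the pig slurry itself. They were picked from nonselective or antibiotic plates incubated aerobically at 28°C, purified by restreaking, checked for sul genes by PCR and identified by 16S rRNA sequencing.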

[2] = tested on: Stenotrophomonas maltophilia; assay: Antimicrobial activity against Stenotrophomonas maltophilia isolate C422 harboring sul1 to sul3 genes by agar dilution method
Summary of the method: (§2)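 Isolates were recovered from manured clay soil or pig slurry on Iso-Sensitest agar at 28°C. sul genes were detected by PCR, and identity was assigned by ~800 bp 16S rRNA sequencing. MICs and resistance breakpoints were found by agar dilution on Iso-Sensitest agar, with each inoculum (100 μl) adjusted to OD600 0.4.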

[3] = tested on: Pseudomonas fluorescens; assay: Antimicrobial activity against Pseudomonas fluorescens isolate C131 harboring sul1 to sul3 genes by agar dilution method; summary of the method: as §1
[4] = tested on: Acinetobacter lwoffii; assay: Antimicrobial activity against Acinetobacter lwoffii isolate C3 harboring sul1 to sul3 genes by agar dilution method; summary of the method: as §1
[5] = tested on: Aerococcus viridans; assay: Antimicrobial activity against Aerococcus viridans isolate PGS22 harboring sul1 to sul3 genes by agar dilution method; summary of the method: as §1
[6] = tested on: Shigella flexneri; assay: Antimicrobial activity against Shigella flexneri isolate C506 harboring sul1 to sul3 genes by agar dilution method; summary of the method: as §2
[7] = tested on: Pseudomonas lini; assay: Antimicrobial activity against Pseudomonas lini isolate C701 harboring sul1 to sul3 genes by agar dilution method; summary of the method: as §1
[8] = Antimicrobial activity against Acinetobacter sp. N2 isolate C439 harboring sul1 to sul3 genes by agar dilution method; summary of the method: as §1
[9] = tested on: Pseudomonas borealis; assay: Antimicrobial activity against Pseudomonas borealis isolate C5 harboring sul1 to sul3 genes by agar dilution method; summary of the method: as §1
[10] = tested on: Enterococcus hirae; assay: Antimicrobial activity against Enterococcus hirae isolate PGS48 harboring sul1 to sul3 genes by agar dilution method; summary of the method: as §1
[11] = tested on: Providencia stuartii; assay: Antimicrobial activity against Providencia stuartii isolate C167 harboring sul1 to sul3 genes by agar dilution method; summary of the method: as §1
[12] = tested on: Acinetobacter lwoffii; assay: Antimicrobial activity against Acinetobacter lwoffii isolate C2 harboring sul1 to sul3 genes by agar dilution method; summary of the method: as §1
[13] = tested on: Pseudomonas putida; assay: Antimicrobial activity against Pseudomonas putida isolate C231 harboring sul1 to sul3 genes by agar dilution method; summary of the method: as §1
[14] = tested on: Arthrobacter arilaitensis; assay: Antimicrobial activity against Arthrobacter arilaitensis isolate C361 harboring sul1 to sul3 genes by agar dilution method; details: Glutamicibacter arilaitensis; summary of the method: as §1
[15] = Antimicrobial activity against Acinetobacter sp. An9 isolate PGS49 harboring sul1 to sul3 genes by agar dilution method; summary of the method: as §1
[16] = Antimicrobial activity against Psychrobacter ikaite isolate C410 harboring sul1 to sul3 genes by agar dilution method; summary of the method: as §2
[17] = tested on: Acinetobacter lwoffii; assay: Antimicrobial activity against Acinetobacter lwoffii isolate PGS47 harboring sul1 to sul3 genes by agar dilution method; summary of the method: as §1
[18] = tested on: Enterococcus sulfureus; assay: Antimicrobial activity against Enterococcus sulfureus isolate PGS61 harboring sul1 to sul3 genes by agar dilution method; summary of the method: as §1
[19] = tested on: Aerococcus viridans; assay: Antimicrobial activity against Aerococcus viridans isolate PGS21 harboring sul1 to sul3 genes by agar dilution method; summary of the method: as §1
[20] = tested on: Acinetobacter lwoffii; assay: Antimicrobial activity against Acinetobacter lwoffii isolate C15 harboring sul1 to sul3 genes by agar dilution method; summary of the method: as §1
[21] = Antimicrobial activity against Psychrobacter ikaite isolate C20 harboring sul1 to sul3 genes by agar dilution method; summary of the method: as §2
[22] = Antimicrobial activity against Psychrobacter sp. DY9-2 isolate C711 harboring sul1 to sul3 genes by agar dilution method; summary of the method: as §2
[23] = tested on: Psychrobacter frigidicola; assay: Antimicrobial activity against Psychrobacter frigidicola isolate C712 harboring sul1 to sul3 genes by agar dilution method; summary of the method: as §1
[24] = Antimicrobial activity against Psychrobacter ikaite isolate C713 harboring sul1 to sul3 genes by agar dilution method; summary of the method: as §2
[25] = tested on: Acinetobacter calcoaceticus; assay: Antimicrobial activity against Acinetobacter calcoaceticus isolate C35 harboring sul1 to sul3 genes by agar dilution method; summary of the method: as §1
[26] = tested on: Acinetobacter calcoaceticus; assay: Antimicrobial activity against Acinetobacter calcoaceticus isolate C36 harboring sul1 to sul3 genes by agar dilution method; summary of the method: as §1
[27] = tested on: Acinetobacter lwoffii; assay: Antimicrobial activity against Acinetobacter lwoffii isolate C37 harboring sul1 to sul3 genes by agar dilution method; summary of the method: as §1
[28] = tested on: Acinetobacter rhizosphaerae; assay: Antimicrobial activity against Acinetobacter rhizosphaerae isolate C44 harboring sul1 to sul3 genes by agar dilution method; summary of the method: as §1
[29] = tested on: Acinetobacter lwoffii; assay: Antimicrobial activity against Acinetobacter lwoffii isolate C141 harboring sul1 to sul3 genes by agar dilution method; summary of the method: as §1
[30] = tested on: Bacillus psychrodurans; assay: Antimicrobial activity against Bacillus psychrodurans isolate C328 harboring sul1 to sul3 genes by agar dilution method; details: Psychrobacillus psychrodurans; summary of the method: as §1
[31] = tested on: Acinetobacter baumannii; assay: Antimicrobial activity against Acinetobacter baumannii isolate C442 harboring sul1 to sul3 genes by agar dilution method; summary of the method: as §1

Measured: MIC

Nc1ccc(S(=O)(=O)Nc2ccc(Cl)nn2)cc1 [SULFACHLORPYRIDAZINE]
16 mg/L: [8] | [15] | [16] | [17]
1 mg/L: [1] | [2] | [4] | [7]
5 mg/L: [12] | [14] | [20] | [21] | [28]
4 mg/L: [10] | [18]
6 mg/L: [11] | [29]
32 mg/L: [3] | [9] | [19]
8 mg/L: all other assays above
